Experimental data: ChEMBL document CHEMBL1122229, “alpha-adrenoreceptor reagents. 1. Synthesis of some 1,4-benzodioxans as selective presynaptic alpha 2-adrenoreceptor antagonists and potential antidepressants” (J Med Chem, 1983)
The source made the active and inactive calls. The rule behind the calls is not given here.

Columns and labels:
[1] = target: T1, Adrenergic receptor alpha-2 (Rattus norvegicus, UniProt P22086+P19328+P22909); assay: Alpha-2 adrenergic receptor pA2 value against clonidine in vitro experiment in rat vas deferens; format: tissue-based
T1 sequence (P22086 whole entry): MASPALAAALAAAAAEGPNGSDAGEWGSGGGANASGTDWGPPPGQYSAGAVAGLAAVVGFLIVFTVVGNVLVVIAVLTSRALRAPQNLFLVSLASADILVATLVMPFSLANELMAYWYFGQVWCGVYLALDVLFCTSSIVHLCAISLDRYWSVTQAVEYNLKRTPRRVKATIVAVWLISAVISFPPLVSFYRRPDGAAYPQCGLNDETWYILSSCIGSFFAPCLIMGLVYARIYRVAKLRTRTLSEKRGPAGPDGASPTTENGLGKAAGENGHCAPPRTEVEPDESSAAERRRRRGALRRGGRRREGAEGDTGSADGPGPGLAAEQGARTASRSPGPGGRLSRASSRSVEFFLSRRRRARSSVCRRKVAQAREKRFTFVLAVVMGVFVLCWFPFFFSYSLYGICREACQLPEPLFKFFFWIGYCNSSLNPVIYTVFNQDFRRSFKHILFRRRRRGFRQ
T1 sequence (P19328 whole entry): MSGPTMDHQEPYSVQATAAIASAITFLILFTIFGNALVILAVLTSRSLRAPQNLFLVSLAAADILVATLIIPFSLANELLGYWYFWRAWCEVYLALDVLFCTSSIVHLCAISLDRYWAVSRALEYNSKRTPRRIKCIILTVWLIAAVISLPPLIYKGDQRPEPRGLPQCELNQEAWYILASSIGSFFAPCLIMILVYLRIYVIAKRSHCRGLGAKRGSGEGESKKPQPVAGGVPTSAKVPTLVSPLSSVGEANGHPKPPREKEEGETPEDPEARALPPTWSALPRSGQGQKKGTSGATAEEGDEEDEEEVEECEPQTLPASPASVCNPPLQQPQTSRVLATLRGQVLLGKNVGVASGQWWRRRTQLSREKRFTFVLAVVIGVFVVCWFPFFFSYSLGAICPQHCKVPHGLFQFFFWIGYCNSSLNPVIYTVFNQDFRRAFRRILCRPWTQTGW
T1 sequence (P22909 whole entry): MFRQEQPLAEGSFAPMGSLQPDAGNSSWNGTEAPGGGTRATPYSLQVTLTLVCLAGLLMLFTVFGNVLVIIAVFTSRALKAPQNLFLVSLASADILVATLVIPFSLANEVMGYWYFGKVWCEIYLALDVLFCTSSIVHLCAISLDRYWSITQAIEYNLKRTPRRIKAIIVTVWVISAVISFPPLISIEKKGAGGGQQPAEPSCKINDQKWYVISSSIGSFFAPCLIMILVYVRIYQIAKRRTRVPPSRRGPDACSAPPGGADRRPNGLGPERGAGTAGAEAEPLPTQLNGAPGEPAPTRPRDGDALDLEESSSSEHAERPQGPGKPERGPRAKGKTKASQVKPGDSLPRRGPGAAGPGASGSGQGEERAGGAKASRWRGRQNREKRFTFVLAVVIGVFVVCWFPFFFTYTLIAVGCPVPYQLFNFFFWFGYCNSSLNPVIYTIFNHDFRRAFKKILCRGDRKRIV
Outline: (§1)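 pA2 was obtained by Arunlakshana–Schild analysis at postsynaptic α1 (anococcygeus) or presynaptic α2 (vas deferens) sites. Values are mean ± SEM of at least six experiments.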

[2] = target: T2, Adrenergic receptor alpha-1 (Rattus norvegicus) (UniProt P15823+P23944+P43140); assay: In vitro postsynaptic antagonist potency at alpha-1 adrenergic receptor in rat anococcygeus relative to compound 5 (RX781094); format: functional
[3] = target: T3, Adrenergic receptor alpha-1 (Rattus norvegicus, UniProt P15823+P23944+P43140); assay: Alpha-1 adrenergic receptor pA2 value against norepinephrine in vitro experiment in rat anococcygeus.; outline: as §1
T3 sequence (P15823 whole entry): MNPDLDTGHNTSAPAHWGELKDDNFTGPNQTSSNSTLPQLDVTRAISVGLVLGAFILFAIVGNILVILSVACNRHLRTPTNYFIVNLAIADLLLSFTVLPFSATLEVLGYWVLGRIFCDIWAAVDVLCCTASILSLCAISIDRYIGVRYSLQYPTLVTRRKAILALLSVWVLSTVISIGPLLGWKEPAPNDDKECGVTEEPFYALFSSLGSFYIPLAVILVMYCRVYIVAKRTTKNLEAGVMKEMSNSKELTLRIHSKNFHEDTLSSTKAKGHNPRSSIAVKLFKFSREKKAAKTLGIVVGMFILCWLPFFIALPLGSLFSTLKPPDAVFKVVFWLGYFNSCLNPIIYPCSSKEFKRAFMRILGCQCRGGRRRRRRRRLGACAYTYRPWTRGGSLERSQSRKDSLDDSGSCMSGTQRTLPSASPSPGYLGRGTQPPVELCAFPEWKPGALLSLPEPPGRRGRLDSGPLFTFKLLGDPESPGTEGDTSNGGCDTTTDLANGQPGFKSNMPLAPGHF
T3 sequence (P23944 whole entry): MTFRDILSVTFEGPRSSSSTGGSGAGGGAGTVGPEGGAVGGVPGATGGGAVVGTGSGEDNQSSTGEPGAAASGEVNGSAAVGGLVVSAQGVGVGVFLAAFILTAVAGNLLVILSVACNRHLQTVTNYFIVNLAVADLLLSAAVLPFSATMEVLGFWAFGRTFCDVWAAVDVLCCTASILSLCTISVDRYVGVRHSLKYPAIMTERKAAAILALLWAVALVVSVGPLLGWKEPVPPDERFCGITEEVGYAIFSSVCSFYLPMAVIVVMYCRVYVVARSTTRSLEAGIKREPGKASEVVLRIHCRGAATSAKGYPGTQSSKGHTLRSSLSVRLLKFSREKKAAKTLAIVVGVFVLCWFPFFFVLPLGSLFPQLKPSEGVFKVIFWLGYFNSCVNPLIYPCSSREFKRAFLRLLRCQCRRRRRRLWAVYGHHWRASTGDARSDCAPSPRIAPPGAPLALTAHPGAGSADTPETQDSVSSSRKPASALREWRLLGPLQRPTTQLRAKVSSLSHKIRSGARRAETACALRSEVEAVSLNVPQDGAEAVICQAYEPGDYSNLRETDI
T3 sequence (P43140 whole entry): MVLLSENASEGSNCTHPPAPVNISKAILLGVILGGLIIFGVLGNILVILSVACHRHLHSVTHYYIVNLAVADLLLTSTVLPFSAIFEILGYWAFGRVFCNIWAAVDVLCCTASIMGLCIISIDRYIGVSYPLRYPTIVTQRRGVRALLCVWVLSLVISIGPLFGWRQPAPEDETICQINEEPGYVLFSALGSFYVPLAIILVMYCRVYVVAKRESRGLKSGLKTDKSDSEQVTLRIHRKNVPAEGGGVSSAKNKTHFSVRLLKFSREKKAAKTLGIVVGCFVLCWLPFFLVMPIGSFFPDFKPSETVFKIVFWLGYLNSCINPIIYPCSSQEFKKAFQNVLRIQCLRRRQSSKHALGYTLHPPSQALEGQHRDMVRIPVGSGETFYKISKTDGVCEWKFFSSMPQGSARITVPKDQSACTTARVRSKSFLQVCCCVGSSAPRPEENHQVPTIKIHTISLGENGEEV

[4] = target: T2, Adrenergic receptor alpha-1 (Rattus norvegicus); assay: In vitro postsynaptic agonist potency at alpha-1 adrenergic receptor in rat anococcygeus muscle relative to phenylephrine; IA means inactive.; format: functional, tissue-based
Outline: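 Rat anococcygeus muscle (male Sprague–Dawley rats, 200–250 g) suspended at 0.5 g initial tension in a 50-mL organ bath. […] Standard dose-response curves were run before and after the analogue's curve.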

[5] = target: T4, Adrenergic receptor alpha-2 (Rattus norvegicus) (UniProt P22086+P19328+P22909); assay: In vitro presynaptic antagonist potency at alpha-2 adrenergic receptor in rat or mouse vas deferens relative to compound 5 (RX781094); format: functional, tissue-based
Outline: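 Prostatic halves of rat vas deferens (male Sprague–Dawley rats, 200–250 g; Krebs, 30 °C, 95% O2/5% CO2; 3-ms, 40 V, 0.1 Hz field pulses) or mouse vas deferens (Mg-free Krebs, 30 °C; 3-ms pulses, 0.1 Hz, 100–140 V) were used, with isometric twitch recording. […] The concentration giving 50% reversal was compared with the RX781094 standard in the same tissue.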

[6] = Ratio of pA2 value against alpha2 to alpha-1 adrenoceptor
Outline: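 α2/α1 selectivity was taken as the antilog of the difference between the pA2 values at α2- and α1-adrenoreceptors.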

[7] = target: T2, Adrenergic receptor alpha-1 (Rattus norvegicus); assay: Ratio of presynaptic antagonist potency to postsynaptic antagonist potency; format: functional
[8] = target: T4, Adrenergic receptor alpha-2 (Rattus norvegicus); assay: In vitro presynaptic agonist potency at alpha-2 adrenergic receptor in rat or mouse vas deferens relative to clonidine; IA means inactive; format: functional, tissue-based
Outline: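 Field-stimulated rat or mouse vas deferens (Krebs, 30 °C, 95% O2/5% CO2, 3-ms pulses at 0.1 Hz) with isometric twitch recording. […] Standard dose-response curves were run before and after the analogue's curve.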

[9] = target: T2, Adrenergic receptor alpha-1 (Rattus norvegicus); assay: In vitro postsynaptic antagonist potency at alpha-1-adrenoceptor in rat anococcygeus relative to compound 5 (RX781094); format: functional
[10] = target: T3, Adrenergic receptor alpha-1; assay: Alpha-1-adrenoceptor pA2 value against norepinephrine in vitro experiment in rat anococcygeus.; outline: as §1
[11] = target: T2, Adrenergic receptor alpha-1 (Rattus norvegicus); assay: In vitro postsynaptic agonist potency at alpha-1 adrenergic receptor in rat anococcygeus muscle relative to phenylephrine; format: functional, tissue-based

Row | SMILES | pA2 [1] | Antagonist potency [2] | pA2 [3] | Agonist potency [4] | Antagonist potency [5] | Selectivity [6] | Selectivity [7] | Agonist potency [8] | Antagonist potency [9] | pA2 [10] | Agonist potency [11]
1 | Cc1ccc2c(c1)OCC(C1=NCCN1)O2 (stereo unspecified) | 7.56 | 0.4 | 6.17 | inactive | 0.08 | 30 | 0.21 | inactive |  |  | 
2 | Cc1ccc2c(c1)OC(C1=NCCN1)CO2 (stereo unspecified) | 7.1 |  |  |  | 0.08 | 17 | 0.14 | inactive | 0.8 | 5.87 | 0.004
